# Screening data from PubChem.
# ADAM17 inh: ADAM17 inhibitors, primary screen, biochemical, QFRET; inhibition, % at 6.95 µM; 0.83% of 370,000 active; AID 720648, 2013; Disintegrin and metalloproteinase domain-containing protein 17 (Homo sapiens), P78536; recombinant ADAM17, EDANS/DABCYL FRET peptide cleavage;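 active means inhibition above the mean of compounds lying between control limits plus 3 SD, set per campaign, cut at about 8.5% in these data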
# Target sequence (P78536 215-824 limits assumed): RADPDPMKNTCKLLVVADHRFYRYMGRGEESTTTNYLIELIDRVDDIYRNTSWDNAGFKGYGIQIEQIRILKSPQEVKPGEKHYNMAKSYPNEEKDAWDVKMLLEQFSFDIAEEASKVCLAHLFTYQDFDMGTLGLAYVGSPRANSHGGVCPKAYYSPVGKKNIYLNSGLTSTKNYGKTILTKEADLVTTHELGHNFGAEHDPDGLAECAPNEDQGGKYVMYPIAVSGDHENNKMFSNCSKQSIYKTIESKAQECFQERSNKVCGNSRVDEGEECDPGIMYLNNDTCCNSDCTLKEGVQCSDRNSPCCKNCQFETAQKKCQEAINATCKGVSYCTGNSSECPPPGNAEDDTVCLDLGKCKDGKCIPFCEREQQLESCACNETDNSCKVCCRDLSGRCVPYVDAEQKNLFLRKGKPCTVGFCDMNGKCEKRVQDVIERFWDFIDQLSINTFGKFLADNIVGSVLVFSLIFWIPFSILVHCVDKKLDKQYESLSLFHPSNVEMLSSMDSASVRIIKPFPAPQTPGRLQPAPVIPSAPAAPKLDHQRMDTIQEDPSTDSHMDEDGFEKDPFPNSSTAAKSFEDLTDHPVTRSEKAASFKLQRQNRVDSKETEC
# aDG glyco act: activators of alpha-DG glycosylation, primary screen, uHTS, Pro5-aDG cells, AlphaScreen; alpha-DG glycosylation AlphaScreen (IIH6); 0% Pro5, 100% B10-LARGE cell signal; activation, % at 10 µM; 0.22% of 360,000 active;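 active means activation of at least 8% versus controls, or a plate z-score of at least 8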;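 further: Pro5 are CHO cells carrying HIG-tagged alpha-DG that lacks glycosylation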
# Hep lipid drop: inhibitors of hepatocyte lipid droplet formation, primary screen, imaging, high-throughput imaging, BODIPY stain; AML12 mouse hepatocytes, oleate lipid droplets; inhibition, % at 6.5 µM; 0.4% of 240,000 active; AID 1656, 2009;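 active means lipid droplet intensity inhibited by at least 50%, with more than 500 cells counted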
#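 Assay system: AML12 hepatocytes (mouse); Probe or stimulus: oleic acid at 100 µM to induce lipid droplet formation; Dosing: compound at 6.5 µM only; Schedule: compound with oleate, overnight; Detection: fluorescence imaging, 20x objective, two fields per well; Measure: % inhibition of lipid droplet signal.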
# V-ATPase pH: regulators of yeast V-ATPase proton pumping, primary screen, pHLuorin cytosolic pH fluorescence; S. cerevisiae; response, % at 10 µM; 0.37% of 350,000 active; in the data active means response mostly above about 7.3%, no sharp cut-off; inactive means mostly below about 5.4%; further: actives read high
# ADAM10 inh: human ADAM10 inhibitors, primary screen, biochemical, QFRET, HTS. inhibition, % at 7 µM. recombinant ADAM10, EDANS/DABCYL FRET peptide cleavage, 3 h. Disintegrin and metalloproteinase domain-containing protein 10 (Homo sapiens), O14672. 0.62% of 370,000 active;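 active means inhibition above a per-campaign cutoff equal to the mean of compounds falling between control-based bounds plus 3 SD, cut at about 20% in these data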
# MPTP block: mitochondrial permeability transition pore inhibitors, primary screen, biochemical, isolated mouse mitochondria, absorbance; Ca2+ swelling absorbance, 30 min; 1.4% of 360,000 active; inhibition, % at 10 µM;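 active means inhibition of 50% or more, scaled per plate between neutral and stimulator controls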
# ADAM10 confirm: human ADAM10 inhibitors, confirmation, biochemical, QFRET, triplicate; inhibition, % at 6.95 µM; ADAM10 QFRET peptide cleavage, EDANS fluorescence; shares compounds with ADAM10 inh; AID 743208, 2013; 1% of 2,100 active;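 active means inhibition above about 20% chosen separately for each screening run, limit read from the data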
# ADAM17 counter: ADAM17 inhibitors, counter-screen for ADAM10 exosite inhibitor project, biochemical, QFRET, high throughput. inhibition, % at 6.95 µM. shares compounds with ADAM10 inh. 0.5% of 2,100 active. ADAM17 QFRET peptide cleavage, EDANS fluorescence;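 active means mean triplicate inhibition above the solvent-only control wells' mean plus 3 SD, cut at about 12% in these data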
# ADAM10 counter: ADAM10 inhibitors, counter-screen for ADAM17 exosite inhibitor project, biochemical, FRET, human ADAM10; shares compounds with ADAM17 inh; recombinant ADAM10, EDANS/DABCYL FRET peptide cleavage, 3 h; inhibition, % at 6.95 µM; 47% of 2,900 active; AID 743256, 2014;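 active means mean inhibition over the triplicate runs exceeds the activity threshold set in the earlier primary screen, cut at about 20% in these data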
# ADAM17 confirm: ADAM17 inhibitors, hit retest, confirmation, biochemical, QFRET peptide cleavage; shares compounds with ADAM17 inh; 65% of 2,900 active; inhibition, % at 6.95 µM; recombinant ADAM17, EDANS/DABCYL QFRET peptide cleavage; AID 743257, 2014;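 active means mean inhibition across replicates above the hit cutoff set in the primary screen, cut at about 8.5% in these data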
# Hits are given with their value; n = inactive; x = not tested or not shown. In the library only some 3.1% were active in any assay of this set; here they are far more common.
SMILES,ADAM17 inh,aDG glyco act,Hep lipid drop,V-ATPase pH,ADAM10 inh,MPTP block,ADAM10 confirm,ADAM17 counter,ADAM10 counter,ADAM17 confirm
Cc1ccc(OC(C)C(=O)Nc2ccc(C)c(S(=O)(=O)Nc3ccc(C)cc3C)c2)cc1 (stereo unspecified),12,n,n,n,24,n,n,n,28,15
O=C1C[C@@H](c2ccccc2)N=C2N(CC3CC3)C/C(=C/c3ccccc3)N12,n,x,x,x,n,x,x,x,x,x
CCOC(=O)c1ccc(NC(=S)NCCc2ccccc2)cc1,11,n,x,n,46,n,n,n,21,11
C/C=C/C(=O)N1CCC(C(=O)NC2CCCc3ccccc32)CC1 (stereo unspecified),n,x,x,x,n,x,x,x,x,x
C=CC[C@@H](CC(=O)N(CCO)Cc1ccccc1)C(=O)N[C@H](COC(=O)[C@@H](CC=C)CC(=O)OC(C)(C)C)Cc1c[nH]c2ccccc12,14,n,x,n,25,n,n,n,33,16
COc1ccc(C(=O)CSc2nnc(-c3ccc(C(C)(C)C)cc3)n2C)cc1,n,x,x,x,n,x,x,x,x,x
O=C(O)c1ccc(-n2nc(-c3ccccc3O)nc2-c2ccccc2O)cc1,n,x,x,x,n,x,x,x,x,x
COc1ccc(C=C(c2nc3ccccc3s2)c2nc3ccccc3s2)cc1O,8.6,n,n,n,20,n,n,n,25,14
COc1ccc(Nc2oc(COc3ccc(C)cc3)nc2C#N)cc1,n,n,n,n,n,n,x,x,x,x
OC(CNCc1ccccc1)c1ccccc1 (stereo unspecified),n,n,n,n,n,n,x,x,x,x
CN(C)c1ccc(NS(=O)(=O)c2ccc(Cl)cc2)cc1,13,n,n,n,34,n,n,n,n,n
Cc1cc(O)c(-c2n[nH]c3c2C(c2cccc(O)c2)N(Cc2cccnc2)C3=O)cc1Cl (stereo unspecified),9.6,n,n,n,21.5,n,n,n,n,n
CC(C)(C)c1ccc(/C=N/OCC(=O)NCc2ccc(F)cc2)cc1,13.1,n,n,n,28.3,n,n,n,22.0,10.6
COC(=O)[C@H](C(C)C)N1CCc2nnn(CC3CCCCC3)c2-c2cc(F)ccc2S1(=O)=O,n,x,x,x,n,x,x,x,x,x
COC(=O)CN1C(=S)N(Cc2ccccc2)C(=O)C1CC(=O)Nc1ccc(Br)cc1 (stereo unspecified),11.9,n,x,n,23.4,n,n,n,26.6,12.6
COC(=O)Nc1nnc(-c2ccncc2)s1,n,n,n,n,n,n,x,x,x,x
COC(=O)[C@]12C[C@H](CC(=O)N3CCCC3)C(=O)N(Cc3ccccc3)C1=C[C@H](COCc1ccccc1)O[C@@H]2C,n,x,x,x,n,x,x,x,x,x
Cc1cccc(NC(=O)c2nc[nH]c2C(=O)N[C@@H](C)c2ccccc2)c1,10.0,n,x,n,26,n,n,n,29,15
